Laboratory results reported in ChEMBL document CHEMBL3603770, “Synthesis and cytotoxic activities of 2-substituted (25R)-spirostan-1,4,6-triene-3-ones via ring-opening/elimination and 'click' strategy” (Bioorg Med Chem Lett, 2015).

Columns and labels:
Format in all cases: functional, cell-based
[1] = test system: HeLa; test: Antiproliferative activity against human HeLa cells incubated for 48 hrs by MTT assay
Method in brief: (§1)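 Human tumour cells exposed to compounds for 48 h at 37 °C; viability read by MTT. Growth inhibition (%) measured in triplicate at 5, 10, 20, 40, 80 and 160 μM; data as mean ± standard deviation. IC50 calculated from percentage inhibition of cell growth.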

[2] = Antiproliferative activity against human CaSki cells incubated for 48 hrs by MTT assay; conditions: Ca-Ski; method in brief: as §1
[3] = test system: HepG2; test: Antiproliferative activity against human HepG2 cells incubated for 48 hrs by MTT assay; conditions: HepG2, 48 h; method in brief: as §1

Row | IC50 [1] | IC50 [3] | Compound | IC50 [2]
1 | > 100 µM | > 100 µM | C[C@@H]1CC[C@@]2(OC1)O[C@H]1C[C@H]3[C@@H]4C=CC5=CC(=O)C(OCc6cn(Cc7ccc(CN=[N+]=[N-])cc7)nn6)=C[C@]5(C)[C@H]4CC[C@]3(C)[C@H]1[C@@H]2C | > 100 µM
2 | > 100 µM | > 100 µM | C[C@@H]1CC[C@@]2(OC1)O[C@H]1C[C@H]3[C@@H]4C=CC5=CC(=O)C(OCc6cn(Cc7ccc(Cn8cc(COC9=C[C@@]%10(C)C(=CC9=O)C=C[C@H]9[C@@H]%11C[C@@H]%12O[C@]%13(CC[C@@H](C)CO%13)[C@@H](C)[C@@H]%12[C@@]%11(C)CC[C@@H]9%10)nn8)cc7)nn6)=C[C@]5(C)[C@H]4CC[C@]3(C)[C@H]1[C@@H]2C | > 100 µM
3 | > 100 µM | > 100 µM | COc1ccc(C(=O)Cn2cc(COC3=C[C@@]4(C)C(=CC3=O)C=C[C@H]3[C@@H]5C[C@@H]6O[C@]7(CC[C@@H](C)CO7)[C@@H](C)[C@@H]6[C@@]5(C)CC[C@@H]34)nn2)cc1 | > 100 µM
4 | > 100 µM | 76.1 µM | Cc1ccc(C(=O)Cn2cc(COC3=C[C@@]4(C)C(=CC3=O)C=C[C@H]3[C@@H]5C[C@@H]6O[C@]7(CC[C@@H](C)CO7)[C@@H](C)[C@@H]6[C@@]5(C)CC[C@@H]34)nn2)cc1 | > 100 µM
5 | > 100 µM | 41.8 µM | COc1ccc(Cn2cc(COC3=C[C@@]4(C)C(=CC3=O)C=C[C@H]3[C@@H]5C[C@@H]6O[C@]7(CC[C@@H](C)CO7)[C@@H](C)[C@@H]6[C@@]5(C)CC[C@@H]34)nn2)cc1 | 67 µM
6 | 57.4 µM | 90.7 µM | C#CCOC1=C[C@@]2(C)C(=CC1=O)C=C[C@H]1[C@@H]3C[C@@H]4O[C@]5(CC[C@@H](C)CO5)[C@@H](C)[C@@H]4[C@@]3(C)CC[C@@H]12 | 23.2 µM
7 | 48.1 µM | 40.2 µM | CC(=O)Cn1cc(COC2=C[C@@]3(C)C(=CC2=O)C=C[C@H]2[C@@H]4C[C@@H]5O[C@]6(CC[C@@H](C)CO6)[C@@H](C)[C@@H]5[C@@]4(C)CC[C@@H]23)nn1 | 11.8 µM
8 | > 100 µM | 53.7 µM | C[C@@H]1CC[C@@]2(OC1)O[C@H]1C[C@H]3[C@@H]4C=CC5=CC(=O)C(OCc6cn(CC(=O)c7ccc(Br)cc7)nn6)=C[C@]5(C)[C@H]4CC[C@]3(C)[C@H]1[C@@H]2C | > 100 µM
9 | > 100 µM | 60.2 µM | C[C@@H]1CC[C@@]2(OC1)O[C@H]1C[C@H]3[C@@H]4C=CC5=CC(=O)C(OCc6cn(CC(=O)c7ccccc7)nn6)=C[C@]5(C)[C@H]4CC[C@]3(C)[C@H]1[C@@H]2C | 99 µM
10 | > 100 µM | > 100 µM | C[C@@H]1CC[C@@]2(OC1)O[C@H]1C[C@H]3[C@@H]4C=CC5=CC(=O)C(OCc6cn(-c7ccccc7)nn6)=C[C@]5(C)[C@H]4CC[C@]3(C)[C@H]1[C@@H]2C | > 100 µM
11 | > 100 µM | > 100 µM | C[C@@H]1CC[C@@]2(OC1)O[C@H]1C[C@H]3[C@@H]4C=CC5=CC(=O)C(OCc6cn(CC#N)nn6)=C[C@]5(C)[C@H]4CC[C@]3(C)[C@H]1[C@@H]2C | > 100 µM
12 | > 100 µM | 53.4 µM | CC(C)COC1=C[C@@]2(C)C(=CC1=O)C=C[C@H]1[C@@H]3C[C@@H]4O[C@]5(CC[C@@H](C)CO5)[C@@H](C)[C@@H]4[C@@]3(C)CC[C@@H]12 | 33.5 µM
13 | > 100 µM | 53.4 µM | C[C@@H]1CC[C@@]2(OC1)O[C@H]1C[C@H]3[C@@H]4C=CC5=CC(=O)C(OCc6cn(Cc7ccccc7)nn6)=C[C@]5(C)[C@H]4CC[C@]3(C)[C@H]1[C@@H]2C | 10.9 µM
14 | > 100 µM | 61.3 µM | CC(C)OC1=C[C@@]2(C)C(=CC1=O)C=C[C@H]1[C@@H]3C[C@@H]4O[C@]5(CC[C@@H](C)CO5)[C@@H](C)[C@@H]4[C@@]3(C)CC[C@@H]12 | 29.3 µM
15 | > 100 µM | 77.1 µM | COC1=C[C@@]2(C)C(=CC1=O)C=C[C@H]1[C@@H]3C[C@@H]4O[C@]5(CC[C@@H](C)CO5)[C@@H](C)[C@@H]4[C@@]3(C)CC[C@@H]12 | 28.5 µM
16 | > 100 µM | 88.1 µM | C[C@@H]1CC[C@@]2(OC1)O[C@H]1C[C@H]3[C@@H]4C=CC5=CC(=O)C(OCc6cn(CC(=O)c7cccc(Br)c7)nn6)=C[C@]5(C)[C@H]4CC[C@]3(C)[C@H]1[C@@H]2C | > 100 µM
17 | 80.3 µM | 61.6 µM | CCCOC1=C[C@@]2(C)C(=CC1=O)C=C[C@H]1[C@@H]3C[C@@H]4O[C@]5(CC[C@@H](C)CO5)[C@@H](C)[C@@H]4[C@@]3(C)CC[C@@H]12 | 32.1 µM
18 | > 100 µM | 44 µM | CCOC(=O)Cn1cc(COC2=C[C@@]3(C)C(=CC2=O)C=C[C@H]2[C@@H]4C[C@@H]5O[C@]6(CC[C@@H](C)CO6)[C@@H](C)[C@@H]5[C@@]4(C)CC[C@@H]23)nn1 | 68.9 µM
19 | > 100 µM | 45.6 µM | C[C@@H]1CC[C@@]2(OC1)O[C@H]1C[C@H]3[C@@H]4C=CC5=CC(=O)C(OCc6cn(CC(=O)c7cccc(O)c7)nn6)=C[C@]5(C)[C@H]4CC[C@]3(C)[C@H]1[C@@H]2C | 9.4 µM
20 | > 100 µM | 52.8 µM | C[C@@H]1CC[C@@]2(OC1)O[C@H]1C[C@H]3[C@@H]4C=CC5=CC(=O)C(OCc6cn(CC(=O)c7ccc(O)cc7)nn6)=C[C@]5(C)[C@H]4CC[C@]3(C)[C@H]1[C@@H]2C | 98.7 µM
21 | 71.6 µM | 85 µM | CCCCOC1=C[C@@]2(C)C(=CC1=O)C=C[C@H]1[C@@H]3C[C@@H]4O[C@]5(CC[C@@H](C)CO5)[C@@H](C)[C@@H]4[C@@]3(C)CC[C@@H]12 | 39.5 µM
22 | > 100 µM | > 100 µM | CCOC1=C[C@@]2(C)C(=CC1=O)C=C[C@H]1[C@@H]3C[C@@H]4O[C@]5(CC[C@@H](C)CO5)[C@@H](C)[C@@H]4[C@@]3(C)CC[C@@H]12 | > 100 µM
